Test results published in ChEMBL document CHEMBL1828577, “Design and synthesis of some new thiophene, thienopyrimidine and thienothiadiazine derivatives of antipyrine as potential antimicrobial agents” (2011).
≈ marks a conversion by molar mass, not a printed value. Calls of active or inactive are those of the source. The calls are words filed in the database; no cut-off is given here.

Experiments:
Type in all cases: functional
[1] = system: Staphylococcus aureus; experiment: Antibacterial activity against Staphylococcus aureus RCMB 000106 after 24 hrs by two fold serial dilution method; conditions: RCMB 000106, 24 h
How it was run: (§1)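 MIC by agar plate method. Two-fold serial dilutions in nutrient broth (beef extract 5 g, peptone 10 g per litre, pH 7.0), autoclaved at 121 °C for 25 min; DMSO control. Loop inoculum diluted to 10⁵–10⁶ CFU mL⁻¹. Incubated at 37 °C for 24 h, then colonies counted. MIC taken as the lowest concentration giving complete inhibition, ignoring a single colony or faint haze.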

[2] = system: Syncephalastrum racemosum; experiment: Antifungal activity against Syncephalastrum racemosum RCMB 052003 after 3 to 4 days by two fold serial dilution method
How it was run: (§2)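 MIC by agar plate method. Two-fold serial dilutions in Sabouraud dextrose broth, autoclaved at 121 °C for 25 min; DMSO control. Loop of culture diluted to 10⁵–10⁶ CFU mL⁻¹. Incubated at 30 °C for 3–4 days, then colonies counted. MIC taken as the lowest concentration fully inhibiting growth relative to control, ignoring a single colony or faint haze.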

[3] = system: Geotrichum candidum; experiment: Antifungal activity against Geotrichum candidum RCMB 052006 after 3 to 4 days by two fold serial dilution method; how it was run: as §2
[4] = system: Pseudomonas aeruginosa; experiment: Antibacterial activity against Pseudomonas aeruginosa RCMB 000102 after 24 hrs by two fold serial dilution method; conditions: RCMB 000102, 24 h; how it was run: as §1
[5] = system: Candida albicans; experiment: Antifungal activity against Candida albicans RCMB 052002 after 3 to 4 days by two fold serial dilution method; how it was run: as §2
[6] = system: Escherichia coli; experiment: Antibacterial activity against Escherichia coli RCMB 000103 at 10 mg/ml after 24 hrs by agar well diffusion method; conditions: for zone of inhibition at 10000 µg/mL: RCMB 000103, 24 h, read-out: DIZ
How it was run: (§3)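 Agar well diffusion on nutrient agar (tryptone 1%, yeast extract 0.5%, NaCl 0.5%, agar 1%, pH 7.0). Plates spread with centrifuged pellets from a 24 h culture (about 10^4-10^6 CFU/ml). 100 µl of sample at 10 mg/mL in DMSO per 6 mm well, DMSO control. Incubated at 37 °C for 24 h. Inhibition zone diameter (mm) caliper-read three times; test run three times; mean ± SD.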

[7] = system: Bacillus subtilis; experiment: Antibacterial activity against Bacillus subtilis RCMB 000107 at 10 mg/ml after 24 hrs by agar well diffusion method; conditions: for zone of inhibition at 10000 µg/mL: RCMB 000107, 24 h, read-out: DIZ; how it was run: as §3
[8] = system: Geotrichum candidum; experiment: Antifungal activity against Geotrichum candidum RCMB 052006 at 10 mg/ml after 3 to 4 days by agar well diffusion method; conditions: for zone of inhibition at 10000 µg/mL: read-out: DIZ
How it was run: (§4)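 Agar well diffusion on Sabouraud dextrose agar (glucose–peptone–agar 40:10:15). Culture grown in Sabouraud broth for 3-4 days to 10^5 CFU mL⁻¹; 0.1 mL spread per plate. Wells sealed at the bottom with 0.8% soft agar, then loaded with 100 µl sample at 10 mg mL⁻¹ in DMSO; DMSO control. Incubated at 30 °C for 3–4 days. Zone caliper-read three times; triplicate tests; mean ± SD.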

[9] = system: Aspergillus fumigatus; experiment: Antifungal activity against Aspergillus fumigatus RCMB 002003 after 3 to 4 days by two fold serial dilution method; how it was run: as §2
[10] = system: Syncephalastrum racemosum; experiment: Antifungal activity against Syncephalastrum racemosum RCMB 052003 at 10 mg/ml after 3 to 4 days by agar well diffusion method; conditions: for zone of inhibition at 10000 µg/mL: read-out: DIZ; how it was run: as §4
[11] = system: Candida albicans; experiment: Antifungal activity against Candida albicans RCMB 052002 at 10 mg/ml after 3 to 4 days by agar well diffusion method; conditions: for zone of inhibition at 10000 µg/mL: read-out: DIZ; how it was run: as §4
[12] = system: Aspergillus fumigatus; experiment: Antifungal activity against Aspergillus fumigatus RCMB 002003 at 10 mg/ml after 3 to 4 days by agar well diffusion method; conditions: for zone of inhibition at 10000 µg/mL: read-out: DIZ; how it was run: as §4
[13] = system: Staphylococcus aureus; experiment: Antibacterial activity against Staphylococcus aureus RCMB 000106 at 10 mg/ml after 24 hrs by agar well diffusion method; conditions: for zone of inhibition at 10000 µg/mL: RCMB 000106, 24 h, read-out: DIZ; how it was run: as §3
[14] = system: Escherichia coli; experiment: Antibacterial activity against Escherichia coli RCMB 000103 after 24 hrs by two fold serial dilution method; conditions: RCMB 000103, 24 h; how it was run: as §1
[15] = system: Bacillus subtilis; experiment: Antibacterial activity against Bacillus subtilis RCMB 000107 after 24 hrs by two fold serial dilution method; conditions: RCMB 000107, 24 h; how it was run: as §1
[16] = system: Pseudomonas aeruginosa; experiment: Antibacterial activity against Pseudomonas aeruginosa RCMB 000102 at 10 mg/ml after 24 hrs by agar well diffusion method; conditions: for zone of inhibition at 10000 µg/mL: RCMB 000102, 24 h, read-out: DIZ; how it was run: as §3
[17] = system: Syncephalastrum racemosum; experiment: Antifungal activity against Syncephalastrum racemosum RCMB 052003 at 30 mg/ml after 3 to 4 days by agar well diffusion method; conditions: read-out: DIZ
[18] = system: Bacillus subtilis; experiment: Antibacterial activity against Bacillus subtilis RCMB 000107 at 30 mg/ml after 24 hrs by agar well diffusion method; conditions: RCMB 000107, 24 h, read-out: DIZ
[19] = system: Staphylococcus aureus; experiment: Antibacterial activity against Staphylococcus aureus RCMB 000106 at 30 mg/ml after 24 hrs by agar well diffusion method; conditions: RCMB 000106, 24 h, read-out: DIZ

Row | Compound | zone of inhibition at 10000 µg/mL [6] | zone of inhibition at 10000 µg/mL [7] | zone of inhibition at 10000 µg/mL [8] | zone of inhibition at 10000 µg/mL [10] | zone of inhibition at 10000 µg/mL [11] | zone of inhibition at 10000 µg/mL [12] | zone of inhibition at 10000 µg/mL [13] | diameter of the inhibition zone (DIZ) [16] | diameter of the inhibition zone (DIZ) [6] | diameter of the inhibition zone (DIZ) [10] | also measured
1 | Cc1c(Nc2csc(NC(=O)CCl)c2C#N)c(=O)n(-c2ccccc2)n1C | 16.2 mm | 24.1 mm | 18.3 mm | 11.2 mm | 15.4 mm | 20.1 mm | 19.4 mm |  |  |  | MIC [1]: 39 µg/mL (≈ 97 µM); MIC [2]: 313 µg/mL (≈ 779 µM); MIC [3]: 78 µg/mL (≈ 194 µM); MIC [4]: 39 µg/mL (≈ 97 µM); MIC [5]: 156 µg/mL (≈ 388 µM); MIC [9]: 39 µg/mL (≈ 97 µM); MIC [14]: 78 µg/mL (≈ 194 µM); MIC [15]: 19 µg/mL (≈ 47.3 µM); zone of inhibition at 10000 µg/mL [16]: 18.9 mm
2 | Clc1ccccc1C(c1ccccc1)(c1ccccc1)n1ccnc1 [CLOTRIMAZOLE] |  |  |  |  |  |  |  |  |  |  | zone of inhibition at 30000 µg/mL [17]: 20 mm
3 | CCC(C)n1ncn(-c2ccc(N3CCN(c4ccc(OCC5COC(Cn6cncn6)(c6ccc(Cl)cc6Cl)O5)cc4)CC3)cc2)c1=O (centres undefined) [ITRACONAZOLE] |  |  |  |  |  |  |  |  |  |  | zone of inhibition at 30000 µg/mL [17]: 22 mm
4 | CC1(C)S[C@@H]2[C@H](NC(=O)Cc3ccccc3)C(=O)N2[C@H]1C(=O)O [PENICILLIN G] |  |  |  |  |  |  |  |  |  |  | zone of inhibition at 30000 µg/mL [18]: 32.5 mm; zone of inhibition at 30000 µg/mL [19]: 29.4 mm
5 | CCO/C=N\c1scc(Nc2c(C)n(C)n(-c3ccccc3)c2=O)c1C#N | 13.8 mm | 19.2 mm | 17.4 mm | 8.5 mm | 14.2 mm | 19.2 mm | 18.4 mm |  |  |  | MIC [1]: 78 µg/mL (≈ 204 µM); MIC [2]: 625 µg/mL (≈ 1640 µM); MIC [3]: 78 µg/mL (≈ 204 µM); MIC [4]: 78 µg/mL (≈ 204 µM); MIC [5]: 156 µg/mL (≈ 409 µM); MIC [9]: 78 µg/mL (≈ 204 µM); MIC [14]: 156 µg/mL (≈ 409 µM); MIC [15]: 39 µg/mL (≈ 102 µM); zone of inhibition at 10000 µg/mL [16]: 16.2 mm
6 | Cc1c(Nc2csc3ncnc(N)c23)c(=O)n(-c2ccccc2)n1C | 10.4 mm | 15.2 mm | 12.8 mm | 13.4 mm | 11 mm | 12.5 mm | 13.9 mm | inactive |  |  | 
7 | CCOC(=O)c1c(Nc2c(C)n(C)n(-c3ccccc3)c2=O)csc1N | 23.8 mm | 25.3 mm | 22 mm | 18.2 mm | 16.4 mm | 22.1 mm | 20.2 mm |  |  |  | MIC [1]: 39 µg/mL (≈ 105 µM); MIC [2]: 39 µg/mL (≈ 105 µM); MIC [3]: 39 µg/mL (≈ 105 µM); MIC [4]: 39 µg/mL (≈ 105 µM); MIC [5]: 78 µg/mL (≈ 209 µM); MIC [9]: 19 µg/mL (≈ 51 µM); MIC [14]: 19 µg/mL (≈ 51 µM); MIC [15]: 19 µg/mL (≈ 51 µM); zone of inhibition at 10000 µg/mL [16]: 20.8 mm
8 | Cc1c(Nc2csc(N)c2C#N)c(=O)n(-c2ccccc2)n1C | 24.4 mm | 27.2 mm | 22.4 mm | 18.9 mm | 17.2 mm | 24.3 mm | 23.9 mm |  |  |  | MIC [1]: 19 µg/mL (≈ 58.4 µM); MIC [2]: 39 µg/mL (≈ 120 µM); MIC [3]: 19 µg/mL (≈ 58.4 µM); MIC [4]: 39 µg/mL (≈ 120 µM); MIC [5]: 39 µg/mL (≈ 120 µM); MIC [9]: 19 µg/mL (≈ 58.4 µM); MIC [14]: 19 µg/mL (≈ 58.4 µM); MIC [15]: 9.5 µg/mL (≈ 29.2 µM); zone of inhibition at 10000 µg/mL [16]: 22.8 mm
9 | Cc1c(Nc2csc(N)c2C(N)=O)c(=O)n(-c2ccccc2)n1C |  |  |  |  |  |  |  | inactive | inactive | inactive | diameter of the inhibition zone (DIZ) [7]: inactive; diameter of the inhibition zone (DIZ) [8]: inactive; diameter of the inhibition zone (DIZ) [11]: inactive; diameter of the inhibition zone (DIZ) [12]: inactive; diameter of the inhibition zone (DIZ) [13]: inactive
10 | Cc1c(Nc2csc3ncn(N)c(=N)c23)c(=O)n(-c2ccccc2)n1C |  |  |  |  |  |  |  | inactive | inactive | inactive | diameter of the inhibition zone (DIZ) [7]: inactive; diameter of the inhibition zone (DIZ) [8]: inactive; diameter of the inhibition zone (DIZ) [11]: inactive; diameter of the inhibition zone (DIZ) [12]: inactive; diameter of the inhibition zone (DIZ) [13]: inactive
11 | Cc1c(NC(=O)/C=C/c2cccs2)c(=O)n(-c2ccccc2)n1C |  | 11.2 mm |  |  | 13.4 mm | 14.2 mm | 11 mm | inactive | inactive | inactive | diameter of the inhibition zone (DIZ) [8]: inactive
12 | Cc1c(NC(=O)CC(=O)C(=O)NN)c(=O)n(-c2ccccc2)n1C |  | 14.4 mm | 13.4 mm | 13.4 mm |  | 11.2 mm | 17.2 mm | inactive | inactive |  | diameter of the inhibition zone (DIZ) [11]: inactive
13 | CN[C@@H]1[C@H](O[C@H]2[C@H](O[C@H]3[C@H](O)[C@@H](O)[C@H](N=C(N)N)[C@@H](O)[C@@H]3N=C(N)N)O[C@@H](C)[C@]2(O)C=O)O[C@@H](CO)[C@H](O)[C@H]1O [STREPTOMYCIN] |  |  |  |  |  |  |  |  |  |  | zone of inhibition at 30000 µg/mL [18]: 29 mm; zone of inhibition at 30000 µg/mL [19]: 25 mm
14 | CCOC(=O)C(=O)CC(=O)Nc1c(C)n(C)n(-c2ccccc2)c1=O |  | 16.2 mm | 13.4 mm |  | 10.6 mm | 11.1 mm | 16.3 mm | inactive | inactive | inactive | 
15 | Cc1c(Nc2csc3c2C(=O)N[S+]([O-])N3)c(=O)n(-c2ccccc2)n1C (centres undefined) |  | 19.2 mm | 14.4 mm | 10.6 mm | 13.4 mm | 15.1 mm | 18.3 mm | inactive | inactive |  | 
16 | CC(=O)Nc1c(C)n(C)n(-c2ccccc2)c1=O | 11.4 mm | 13.2 mm | 13.4 mm |  | 12.2 mm | 14.3 mm | 15.9 mm | inactive |  | inactive | 
